Measured values gathered from unrelated publications.
Lines come from different studies, so protocols differ.
Target: Vasopressin V1a receptor (AVPR1A, Homo sapiens, UniProt P37288)

SMILES | test | setting | endpoint | result
CN(CCN1CCC(OC(=O)Nc2ccccc2-c2ccccc2)CC1)C(=O)c1ccc(CN2CCC(C(N)=O)CC2)cc1 | ligand displacement, radioligand | 1 µM | inhibition | 5%
O=C(Nc1cccnn1)N1CCN([C@@H]2CCOc3cc(C(F)(F)F)ccc32)CC1 | ligand displacement | 20 µM | inhibition | 5%
c1ccc(C(NCCNC(c2ccccc2)c2ccccc2)c2ccccc2)cc1 | cell-free assay | 10 µM | inhibition | -1%
CCN(CC)CCCC[C@H](NC(=O)[C@H](CC(C)C)NC(=O)[C@H](C)NC(=O)[C@H](Cc1ccccc1)NC(=O)c1ccc(C(C)(C)C)cc1)C(=O)N[C@@H](CO)C(=O)OC | ligand displacement, radioligand | 10 µM | remaining binding | 14.6%
COCc1c(-c2cc3cc(C)cc(OC)c3s2)c2c(N)ncnn2c1CN1CCNC(=O)C1 | ligand displacement, radioligand | 10 µM | inhibition | -11%
Clc1ccc2c(C3CCN(CCc4c[nH]c5ccccc45)CC3)c[nH]c2c1 | ligand displacement, radioligand | 10 µM | inhibition | 2%
Nc1ncc(-c2nc(N3CCOCC3)nc(N3CCOCC3)n2)c(C(F)F)n1 | cell-free assay, radioligand | 10 µM | remaining signal | 104%
COc1ccc(S(=O)(=O)N2CCCCC2)cc1C | ligand displacement, radioligand | 10 µM | inhibition | < 30%
C[C@H](C(=O)N[C@H]1COc2ccccc2[C@@H]1S(C)(=O)=O)c1ccc(F)cc1 | cell-free assay | 10 µM | inhibition | -23%
